# Assay results from different studies.
# Protocols differ between the studies behind these lines.
SMILES,target or system,test,setting,measurement,value
CC1=NN(CNC(=O)c2ccccc2)C(=O)C1=NNn1c(-c2ccccc2)nc2ccccc2c1=O,Trichophyton rubrum,"microbial growth, broth dilution",,MIC,104 µM
O=C(Nc1ccccc1-c1ccc(F)c(F)c1)c1nccnc1C(F)(F)F,Rhizoctonia solani,microbial growth,,EC50,0.2 µg/mL
CC1=NN(CNc2ccc(C(=O)O)cc2)C(=O)C1=NNn1c(-c2ccccc2)nc2ccccc2c1=O,Trichophyton rubrum,"microbial growth, broth dilution",,MIC,101 µM
COc1ccc(-c2ccc(-c3ccc(C(=N)N)nc3)s2)cc1Cl,NCI-H322M,"cell growth or viability, SRB",,GI50,1.67 µM
COc1ccc(Sc2ccc(C)cc2)c(OC)c1OC,Leishmania braziliensis,"parasite growth, MTT","24 h, promastigote",IC50,40.3 µM
CCCCc1nc2ncccn2c1NC(C)(C)CC(C)(C)C,Leishmania amazonensis,"parasite growth, MTT","72 h, promastigote",IC50,47.8 µM
c1ccc(-c2ccc(CNCC3(N4CCCC4)COC3)o2)cc1,T98G,cell growth or viability,"30 µM, 48 h",viability,74.2%
COc1ccc(Nc2c(-c3ccc4c(c3)OCO4)nc3ncccn23)cc1,Leishmania amazonensis,"parasite growth, MTT","72 h, promastigote",IC50,> 100 µM
FC1CCN(C2(CNCc3ccc(-c4ccccc4Cl)o3)COC2)C1 (stereo not drawn),GBM6,cell growth or viability,"30 µM, 48 h",viability,47.4%
COc1ccc([S+]([O-])c2ccc(OC)c(OC)c2OC)cc1 (stereo not drawn),Leishmania braziliensis,"parasite growth, MTT",promastigote,IC50,15 µM
COc1cccc(-c2nc3ncccn3c2NC(C)(C)CC(C)(C)C)c1,Leishmania amazonensis,"parasite growth, MTT","72 h, promastigote",IC50,17 µM
CC(=O)NCN1N=C(C)C(=NNn2c(-c3ccccc3)nc3ccccc3c2=O)C1=O,Trichophyton rubrum,"microbial growth, broth dilution",,MIC,120 µM
